Source: PubChem BioAssay (several laboratories)
SKN-1 inh: C. elegans SKN-1 inhibition | C. elegans VP596 Pgst-4::GFP/RFP ratio, acrylamide-induced, 24 h | inhibition, % at 21.8 µM | 0.49% of 360,000 active;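 active means interference check ratio from 0.5 to 1.5 plus GFP to RFP signal ratio inhibition reaching or exceeding a fixed threshold, cut at about 30% in these data, passing the limit was not always enough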
NR2E3 ag-1: human photoreceptor-specific nuclear receptor agonism. Q9Y5X4. CHO-S Gal4-NCOR/VP16-NR2E3 two-hybrid, luciferase. 0.35% of 360,000 active. inhibition of corepressor binding, % at 3.98 µM;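 active means inhibition above the mean of all tested compounds plus 3 SD, cut at about 70% in these data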;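 further: 0% = DMSO with NR2E3 transfected cells and 100% = cells lacking NR2E3 construct; higher means lower luciferase signal from less NR2E3 corepressor binding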
MT1-MMP act inh: blocks activation of human MT1-MMP; GFP/RFP ratio change, % at 20 µM; HT1080 RFP-PRO-GFP cells, GFP/RFP ratio fluorescence, overnight; percent of plate control window, DMSO zero; 0.061% of 360,000 active;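 active means GFP/RFP ratio change of at least 30% with cell ATP level not reduced by more than half and red fluorescence within 50% of control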
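Read-out: GFP/RFP fluorescence ratio; Test system: RFP-PRO-GFP reporter HT1080 cells; Compound dosing: single-point 20 µM compound, 1% DMSO; Times: overnight compound exposure at 37 °C.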
NR2E3 ag-2: agonists of human nuclear receptor NR2E3; GST-NR2E3/biotin-RetCOR TR-FRET, 1536-well; inhibition of corepressor binding, % at 4.78 µM; Q9Y5X4; 0.12% of 320,000 active; AID 2300;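 active means percent inhibition above the cutoff of mean plus 3 SD of all tested compounds, set per screening campaign, cut at about 20% in these data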;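 further: 0% = DMSO wells and 100% = biotin wells as full block of FRET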
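Material – GST-tagged NR2E3 plus biotinylated RetCOR corepressor · Quantity – NR2E3 fusion 1.35 nM · Times – 5 h incubation at 4 °C · Medium – pH 7.5 Tris-based buffer · Technique – TR-FRET, Eu(K)-anti-GST donor, streptavidin-D2 acceptor, ex 340, em 617/671 nm · Benchmarks – high control biotin, low control 0.6% DMSO · Format – 1536-well plates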
NR1D1 modulator: modulates human Rev-erb alpha binding to DNA | Rev-erbα–FITC-DNA binding, fluorescence polarization, 90 min | activity, % at 10 µM | 0.79% of 370,000 active;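 active means activity above about 14%, limit read from the data; passing the limit was not always enough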;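 further: 0% = DMSO wells with 35 nM protein and 100% = DMSO wells with 750 nM protein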
PG9 binder: small molecules binding HIV-1 gp120 antibody PG9; TR-FRET gp120-PG9 antibody binding; inhibition, % at 6.7 µM; 0.43% of 360,000 active; in the data active means inhibition above about 8.5%
Rev-erbA confirm: confirmation of modulators of human Rev-erb alpha DNA binding. Rev-erb alpha FITC-DNA binding, fluorescence polarization, 90 min. activation, % at 25 µM. shares compounds with NR1D1 modulator. 61% of 3,000 active;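 active means activation at or above a set limit, or at least 3 SD above the negative control mean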;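 further: 0% = 35 nM protein with DMSO and 100% = 750 nM protein high control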
RORg counter: RORgamma DNA-binding activity, dose-response counter-screen. shares compounds with NR1D1 modulator. purified RORgamma protein-FITC-DNA binding, fluorescence polarization. IC50, µM. 8% of 910 active. AID 1259320;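 active means Compounds whose fitted half-maximal concentration for disrupting protein-DNA binding is below 10 micromolar; the record names Rev-erb in its text, so the target is in doubt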
Starred values were filed as active, the others as inactive; i = inactive; / = no result shown. A selection: hits, their analogues and other compounds. The true share with any hit is near 1.9%.

SMILES	SKN-1 inh	NR2E3 ag-1	MT1-MMP act inh	NR2E3 ag-2	NR1D1 modulator	PG9 binder	Rev-erbA confirm	others
COc1ccccc1NC(=O)CSc1nnnn1-c1ccccc1OC	-12	-21	3	1	4	-1	/
O=C(C1=NN[C@@H]2C(=O)N(Cc3ccccc3)C(=O)[C@H]12)c1ccc([N+](=O)[O-])cc1	-5	3	0	0	16*	0	4
CCOC(=O)c1nn(-c2ccc(F)cc2)c(=O)cc1OCC(=O)Nc1ccc(OCC)cc1	-4	-6	1	-2	19*	-1	-14
O=C(c1cc([N+](=O)[O-])ccc1N1CCOCC1)N1CCCCC1	12	21	3	-3	0	-2	/
N#C/C(=C/C1=C(N2CCOCC2)C(=C/c2ccc(Cl)cc2)/CC1)C(=O)Nc1ccccc1F	44*	8	8	/	27*	-1	5
N#Cc1c(N)nc(SCc2ccccn2)c(C#N)c1-c1cccs1	-1	28	8	-2	-1	-2	/
CCOc1ccc(CNC(=O)C2CCN(c3nnc(C)c4c(C)n(-c5ccc(C)cc5)nc34)CC2)cc1	23	-10	-2	-136	33*	2	34*	RORg counter=>40
O=C(Nc1ccccc1)OCCc1ccccc1	19	-130	0	/	/	/	/
COc1ccc(-c2ccc3oc(-c4ccsc4)cc(=O)c3c2)cc1F	21	-12	9	/	66*	-7	31*
CC1(Cc2ccccc2C#N)C(=O)Nc2ccc(OC(F)(F)F)cc21 (stereo unspecified)	23	-21	-1	/	28*	-1	26*
COC(=O)[C@]12C[C@H](CC(=O)NCC3CCCCC3)C(=O)N(CCC3=CCCCC3)C1=C[C@H](COCc1ccccc1)O[C@@H]2C	/	/	/	/	-6	0	/
COc1cc(NC(=O)C2CCCN(S(=O)(=O)c3ccc(Cl)s3)C2)cc(OC)c1 (stereo unspecified)	/	/	/	/	-4	/	/
COc1cc(NC(=O)c2cc3ccccc3o2)c(OC)cc1Br	-3	-36	0	-3	20	1	/
CC(=O)c1ccc(N2CCN(C(=O)CCCn3c(=S)[nH]c4cc5c(cc4c3=O)OCO5)CC2)cc1	-22	-15	2	-2	25*	-2	17
N#C/C(=C\c1ccc(N2CCOCC2)o1)C(=O)NC1CCCCC1	19	-35	-132	-6	11	-11	/
CCCCCc1c(CC)ncn1CCc1ccccc1OC	14	22	-11	/	4	-2	/
CC(C)[C@H](NC(=O)C1CC1)C(=O)N1CCC[C@H]1C(=O)NCCc1ccccc1Cl	/	/	/	/	2	-1	/
CN(C)c1ccc(-c2nnn(CC(=O)NCc3ccc4c(c3)OCO4)n2)cc1	-1	-47	1	6	15*	7	7
COCCN=C1Sc2ccccc2[C@@H]2C[C@H]3[C@H](CON3C)CN12	/	/	/	/	-3	-1	/
COc1cccc(-n2nnnc2SCC(=O)Nc2ccc3c(c2)OCCO3)c1	4	-5	3	-1	30*	2	46*	RORg counter=i
CCCCn1cnc2sc(-c3ccccc3)cc2c1=O	18	-113	3	-2	-4	-2	/
Cc1cccc(N2CCN(c3ccc4cc(S(=O)(=O)N5CCCCC5)ccc4n3)CC2)c1C	3	5	-3	-1	101*	-1	50*	RORg counter=>40
CCN1C(=O)c2cccc3c(N)ccc(c23)C1=O	-119	-21	-83	-6	240*	-8	246*	RORg counter=5.3*
CCCc1nc2c3ccccc3ccn2c1Cc1ccccc1	5	-87	-1	/	7	0	/
OC(c1cc(C(F)(F)F)nc2c(C(F)(F)F)cccc12)C1CCCCN1 (stereo unspecified)	-7	14	-10	4	-3	0	/
